Like-named read-outs stand apart in the source and are kept apart here.
Key:
MDA-MB-435 = assay: NCI60 SRB screen; format: cell-based; conditions: Homo sapiens, MDA-MB-435, read-out: growth inhibition
In short: (§1)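 Tested on the 60-line human cancer panel by sulforhodamine B assay. The dye binds cell protein under mildly acidic conditions and is extracted with basic medium; bound dye is taken as a proxy for cell mass. A single-dose test at 10 μM gives % growth inhibition; a five-dose test gives GI50.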

[1] = tested on: T-47D human breast carcinoma cells; assay: MTT cell toxicity assay; format: cell-based; conditions: for GI50: 72 h, read-out: cancer cell growth inhibition, GI50; for times more potent than PrTPP: MTT test
In short: (§2)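 Cells were seeded at 5 × 10^3/well in medium with 10% FBS and kept at 37 °C, 5% CO2. Media: DMEM for A549 and A375; EMEM for DU145; F-12K for PC-3; McCoy's 5a for HCT-116 and SK-OV-3; RPMI-1640 + insulin 0.2 Units/mL for T-47D. Test compound came from DMSO stocks, with tubercidin as positive control. MTT at 0.5 mg/mL final was added for 2–3 h at 37 °C, then absorbance read at 570 nm. Three repeats; GI50 from sigmoidal fit.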

[2] = tested on: HCT-116 human colon epithelial colorectal carcinoma cells; assay: MTT cell toxicity assay; format: cell-based; conditions: read-out: cancer cell growth inhibition, GI50
In short: as §2

[3] = tested on: HCT-116 human colon epithelial colorectal carcinoma cells; assay: Click-iT-EdU Alexa Fluor 488 cell proliferation assay; format: cell-based; conditions: read-out: DNA synthesis inhibition, GI50
In short: (§3)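 Cells were seeded at 800/well in medium with 10% FBS under 5% CO2. HCT-116 grew in McCoy's 5a and T-47D in RPMI-1640 + insulin 0.2 Units/mL. Test compound came from DMSO stocks, with tubercidin as positive control. After 72 h, EdU was added for 2.5 h at 37 °C. Cells were fixed in 4% paraformaldehyde (30 min, RT) and stained with Hoechst 33342. Click-iT Alexa Fluor 488 reaction ran 1 h at RT in the dark. Plates were read by high-content imaging; value from sigmoidal fit.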

[4] = tested on: T-47D human breast carcinoma cells; assay: as above; format: cell-based; conditions: for GI50: 72 h, read-out: DNA synthesis inhibition, GI50; for times more potent than PrTPP: Click-iT-EdU test
In short: as §3

[5] = tested on: panel of 60 human cancer cell lines; assay: NCI60 screen, SRB assay, panel mean; format: cell-based; conditions: for NCI60 screen mean GI, %: single-dose inhibition of cell growth at 10 μM; for GI50: Homo sapiens, read-out: NCI60 screen mean GI50
In short: as §1

[6] = tested on: DU145 human prostate epithelial carcinoma cells; assay: MTT cell toxicity assay; format: cell-based; conditions: read-out: cancer cell growth inhibition, GI50
In short: as §2

[7] = tested on: A375 human skin epithelial malignant melanoma cells; assay: MTT cell toxicity assay; format: cell-based; conditions: read-out: cancer cell growth inhibition, GI50
In short: as §2

A498 = assay: NCI60 SRB screen; format: cell-based; conditions: Homo sapiens, A498, read-out: growth inhibition
In short: as §1

[8] = tested on: A549 human lung epithelial carcinoma cells; assay: MTT cell toxicity assay; format: cell-based; conditions: read-out: cancer cell growth inhibition, GI50
In short: as §2

[9] = tested on: PC-3 human prostate epithelial adenocarcinoma grade IV cells; assay: MTT cell toxicity assay; format: cell-based; conditions: 72 h, read-out: cancer cell growth inhibition, GI50
In short: as §2

[10] = tested on: SK-OV-3 human ovary ascites epithelial adenocarcinoma cells; assay: MTT cell toxicity assay; format: cell-based; conditions: read-out: cancer cell growth inhibition, GI50
In short: as §2

[11] = tested on: Caco-2 colon adenocarcinoma cells; conditions: read-out: IC50, growth suppression; 24 h treatment; ref [9]; cited from earlier work
[12] = tested on: panel of 60 human cancer cell lines; conditions: read-out: NCI60 screen mean GI50; SRB assay; ref NCI60 screen data, NSC 115712; cited from earlier work
[13] = tested on: MCF-7 human breast carcinoma cells; conditions: ref [30]; cited from earlier work
sea urchin embryos = assay: Phenotypic sea urchin embryo assay; format: in vivo, Paracentrotus lividus
SK-MEL-5 = assay: NCI60 SRB screen; format: cell-based, human; conditions: NCI60 single dose, SK-MEL-5 melanoma
In short: as §1

MDA-MB-468 = assay: NCI60 SRB screen; format: cell-based, human; conditions: NCI60 single dose, MDA-MB-468 breast cancer
In short: as §1

Compound | GI50 ([1]; Homo sapiens, T47D) [nM] | GI50 ([2]; Homo sapiens, HCT-116, 72 h) [nM] | GI50 ([3]; Homo sapiens, HCT-116, 72 h) [nM] | GI50 ([4]; Homo sapiens, T47D) [nM] | NCI60 screen mean GI, % [5] [%] | GI50 ([6]; Homo sapiens, DU-145, 72 h) [nM] | GI50 ([7]; Homo sapiens, A-375, 72 h) [nM] | GI50 ([8]; Homo sapiens, A549, 72 h) [nM] | GI50 ([9]; Homo sapiens) [nM] | GI50 ([10]; Homo sapiens, SK-OV-3, 72 h) [nM] | further results
COc1cc(CCC[P+](c2ccccc2)(c2ccccc2)c2ccccc2)c(OC)c(OC)c1OC.[I-] [7d, [3-(2,3,4,5-Tetramethoxyphenyl)propyl](triphenyl)phosphonium Iodide] | 500 ± 70 | 218 ± 24 | 681 ± 90 | 613 ± 25 | 32.9 | 8130 ± 150 | 2350 ± 240 | 17900 ± 360 | 3880 ± 550 | 21600 ± 1530 | inhibition at 10 µM (MDA-MB-435): ~100%; times more potent than PrTPP ([1]; T-47D): 4.8 times; times more potent than PrTPP ([4]; T-47D): 5.6 times; inhibition at 10 µM (A498): ~100%
COc1cc(CCC[P+](c2ccccc2)(c2ccccc2)c2ccccc2)c(OC)c2c1OCO2.[I-] [7a, [3-(4,7-Dimethoxy-1,3-benzodioxol-5-yl)propyl](triphenyl)phosphonium Iodide] | 89 ± 8 | 263 ± 33 | 367 ± 50 | 104 ± 7 | – | 2860 ± 400 | 627 ± 85 | 3000 ± 210 | 552 ± 30 | 2420 ± 430 | times more potent than PrTPP ([1]; T-47D): 26.9 times; times more potent than PrTPP ([4]; T-47D): 33.2 times; GI50 [5]: 1660 nM
C=CCc1cc(OC)c2c(c1)OCO2 [1c, myristicin] | 113000 ± 12400 | > 250000 | > 250000 | > 250000 | – | > 250000 | > 250000 | > 250000 | > 250000 | > 250000 | IC50 [11]: 760000 nM
Nc1ncnc2c1ccn2[C@@H]1O[C@H](CO)[C@@H](O)[C@H]1O [tubercidin, Tubercidin, reference compound] | 13 ± 1 | 80 ± 4 | 30.7 ± 2 | 44 ± 6 | – | 256 ± 90 | 43 ± 4 | 44 ± 3 | 76 ± 1 | 131 ± 2 | GI50 [12]: 331 nM
C=CCc1cc(OC)c2c(c1OC)OCO2 [1a, Apiol] | 70700 ± 9900 | > 250000 | > 250000 | > 250000 | – | > 250000 | > 250000 | > 250000 | > 250000 | > 250000 | –
COc1c(CCCO)cc2c(c1OC)OCO2 [4b, 3-(6,7-Dimethoxy-1,3-benzodioxol-5-yl)propan-1-ol] | > 250000 | > 250000 | > 250000 | > 250000 | 0 | > 250000 | > 250000 | > 250000 | > 250000 | > 250000 | –
CCCCCCCCCCCC[P+](c1ccccc1)(c1ccccc1)c1ccccc1 [dodecyl-TPP] | – | – | – | – | – | – | – | – | – | – | concentration exhibiting cytotoxicity [13]: 250 nM
COc1c(CCC[P+](c2ccccc2)(c2ccccc2)c2ccccc2)cc2c(c1OC)OCO2.[I-] [7b, [3-(6,7-Dimethoxy-1,3-benzodioxol-5-yl)propyl](triphenyl)phosphonium Iodide] | 107 ± 4 | 229 ± 27 | 405 ± 36 | 118 ± 7 | – | 3260 ± 360 | 491 ± 19 | 4640 ± 370 | 555 ± 49 | 6620 ± 130 | times more potent than PrTPP ([1]; T-47D): 22.3 times; times more potent than PrTPP ([4]; T-47D): 29.2 times; GI50 [5]: 1580 nM
[3-(7-Methoxy-1,3-benzodioxol-5-yl)propyl](trimethyl)phosphonium Iodide [7c] | – | – | – | – | 63.9 | – | – | – | – | – | cleavage alteration, EC (sea urchin embryos; effective threshold concentration, fertilized eggs exposed): >4 µM; times more potent than PrTPP ([1]; T-47D): 239 times; GI50 ([1]; T-47D, MTT assay): 10 ± 0.5 nM; GI50 ([2]; HCT-116, MTT assay, 72 h): 331 ± 39 nM; effect at 10 μM (in words) (SK-MEL-5): lethal effect; GI50 ([3]; HCT-116, Click-iT-EdU, 72 h): 220 ± 30 nM; times more potent than PrTPP ([4]; T-47D): 138 times; GI50 ([4]; T-47D, Click-iT-EdU): 25 ± 2 nM; number of cancer cell lines with growth inhibited by more than 80% ([5]; NCI60 single dose 10 μM): 18; GI50 ([6]; DU145, MTT assay, 72 h): 5120 ± 660 nM; GI50 ([7]; A375, MTT assay, 72 h): 1080 ± 60 nM; effect at 10 μM (in words) (MDA-MB-468): lethal effect; GI50 ([8]; A549, MTT assay, 72 h): 12200 ± 610 nM; GI50 ([9]; PC-3, MTT assay): 410 ± 40 nM; GI50 ([10]; SK-OV-3, MTT assay, 72 h): 11000 ± 1400 nM
COc1cc(CCCO)cc2c1OCO2 [4c, 3-(7-Methoxy-1,3-benzodioxol-5-yl)propan-1-ol] | > 250000 | > 250000 | > 250000 | > 250000 | 0 | > 250000 | > 250000 | > 250000 | > 250000 | > 250000 | –
COc1cc(OCCCCCC[P+](c2ccccc2)(c2ccccc2)c2ccccc2)c(OC)c2c1OCO2.[Br-] [compound 11, {6-[(4,7-Dimethoxy-2H-1,3-benzodioxol-5-yl)oxy]hexyl}(triphenyl)phosphonium Bromide] | 421 ± 13 | 1950 ± 210 | 2830 ± 370 | 606 ± 60 | – | 20800 ± 1300 | 1930 ± 77 | 463 ± 42 | 258 ± 26 | 24600 ± 2000 | effect on sea urchin embryo development (in words) (sea urchin embryos; in vivo): moderate antiproliferative effect on the sea urchin embryos
COc1cc(CCCO)c(OC)c2c1OCO2 [4a, 3-(4,7-Dimethoxy-1,3-benzodioxol-5-yl)propan-1-ol] | > 250000 | > 250000 | > 250000 | > 250000 | 0 | > 250000 | > 250000 | > 250000 | > 250000 | > 250000 | –
COc1cc(CCCO)c(OC)c(OC)c1OC [4d, 3-(2,3,4,5-Tetramethoxyphenyl)propan-1-ol] | > 250000 | > 250000 | > 250000 | > 250000 | 0 | > 250000 | > 250000 | > 250000 | > 250000 | > 250000 | –
COc1cc(COC(=O)CCCCC[P+](c2ccccc2)(c2ccccc2)c2ccccc2)c(OC)c2c1OCO2.[Br-] [compound 16, {6-[(4,7-Dimethoxy-2H-1,3-benzodioxol-5-yl)methoxy]-6-oxohexyl}(triphenyl)phosphonium Bromide] | 430 ± 880 | 1070 ± 20 | – | – | 49.2 | 14100 ± 370 | 3430 ± 80 | 18500 ± 670 | 4180 ± 130 | 10200 ± 190 | number of cancer cell lines with 80–100% growth inhibition ([5]; NCI60 single dose 10 μM): nine
COc1cc(CNC(=O)CCCCC[P+](c2ccccc2)(c2ccccc2)c2ccccc2)c(OC)c2c1OCO2.[Br-] [compound 17, (6-{[(4,7-Dimethoxy-2H-1,3-benzodioxol-5-yl)methyl]amino}-6-oxohexyl)(triphenyl)phosphonium Bromide] | 256 ± 80 | 1050 ± 10 | – | – | 35.8 | 11300 ± 750 | 2780 ± 170 | 9960 ± 220 | 2150 ± 40 | 18900 ± 2860 | number of cancer cell lines with 80–100% growth inhibition ([5]; NCI60 single dose 10 μM): three

Reference: PMC8811894 (ACS Omega, 2022)
